Assay results from ChEMBL document CHEMBL1141255, “Trijugin-type limonoids from the leaves of Cipadessa cinerascens” (2007).

What was measured:
[1] = system: K562; experiment: Cytotoxicity against human K562 cells by MTT assay; assay type: functional; settings: read-out: ED50 (the source's name)
Procedure, shortened: (§1)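 In vitro growth inhibition of A549 (human lung adenocarcinoma) and K562 (human […] leukemia) tumour cells. Potency is reported as ED50, the 50% effective dose of clonal inhibition, in µg/mL.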

[2] = system: A549; experiment: Cytotoxicity against human A549 cells by MTT assay; assay type: functional; settings: read-out: ED50 (the source's name); procedure, shortened: as §1

Row | Structure (SMILES) | EC50 [1] | EC50 [2]
1 | COC(=O)C[C@H]1C(C)(C)[C@H](OC(C)=O)[C@H](OC(C)=O)[C@@H]2O[C@]34CC(=O)O[C@@H](c5ccoc5)[C@]3(C)[C@@H](OC(C)=O)[C@@H](C(=O)[C@@H]4C)[C@@]21C [CIPADESIN A] | > 5 µg/mL | > 5 µg/mL
2 | C=C1[C@@H]2C[C@@]3(C)[C@H](c4ccoc4)OC(=O)C[C@]13O[C@H]1C[C@@H](OC(C)=O)C(C)(C)[C@H](CC(=O)OC)[C@@]1(C)C2=O [CIPATRIJUGIN A] | > 5 µg/mL | > 5 µg/mL
3 | C=C1[C@]2(O)C[C@@]3(C)[C@H](c4ccoc4)OC(=O)C[C@]13O[C@H]1C[C@@H](OC(C)=O)C(C)(C)[C@H](CC(=O)OC)[C@@]1(C)C2=O [CIPATRIJUGIN B] | > 5 µg/mL | > 5 µg/mL
4 | C=C1[C@]2(OC(C)=O)C[C@@]3(C)[C@H](c4ccoc4)OC(=O)C[C@]13O[C@H]1C[C@@H](OC(C)=O)C(C)(C)[C@H](CC(=O)OC)[C@@]1(C)C2=O [CIPATRIJUGIN C] | > 5 µg/mL | > 5 µg/mL
5 | C=C1[C@H]2C(=O)[C@@]3(C)[C@H](C[C@@H](OC(C)=O)C(C)(C)[C@@H]3CC(=O)OC)O[C@@]13CC(=O)O[C@@H](c1ccoc1)[C@]3(C)[C@H]2OC(C)=O [CIPATRIJUGIN D] | > 5 µg/mL | > 5 µg/mL
6 | COc1cccc2c1C(=O)c1c(O)c3c(c(O)c1C2=O)C[C@@](O)(C(=O)CO)C[C@@H]3O[C@H]1C[C@H](N)[C@H](O)[C@H](C)O1 [DOXORUBICIN] | 59.5 nM | 59.5 nM
